Screening results: PubChem BioAssay, several laboratories
Compounds with a hit are over-represented: about 2.3% of the library has one in this group of screens.
UBC13 polyUb = human UBC13 polyubiquitination inhibition. inhibition, % at 20 µM. 330,000 compounds, 0.47% hits. UBC13 polyubiquitin chain formation, TR-FRET. P61088; in the data active means inhibition above about 45%, passing the limit was not always enough
Fh CTSL1 inh = counter-screen for PFM18AAP inhibitors: inhibitors of F. hepatica cathepsin L1; inhibition, % at 5.96 µM; recombinant F. hepatica cathepsin L1, Z-Leu-Arg-MCA fluorescence; 300,000 compounds, 0.49% hits;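 active means inhibition above the mean of all tested compounds plus 3 SD, set per screening campaign, cut at about 17% in these data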;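 further: 0% = plate median of test compound wells and 100% = 1 µM Z-Phe-Ala-diazomethylketone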
PP5 primary = inhibitors of human protein phosphatase 5 (PP5) | P53041 | purified PP5c, OMFP substrate fluorescence | inhibition, % at 6.7 µM | 320,000 compounds, 0.18% hits;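 active means inhibition above the campaign's mean inhibition across all tested compounds plus 3 SD, cut at about 9.5% in these data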;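 further: 0% = DMSO only and 100% = 100 µM cantharidin control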
PP1 inh = blocks human PP1-alpha phosphatase, a PP5 counter-screen; purified PP1alpha, OMFP fluorescence; inhibition, % at 6.7 µM; 320,000 compounds, 0.9% hits;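 active means inhibition above the mean inhibition of all tested compounds plus 3 SD, computed separately for each screening campaign, cut at about 15% in these data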
PREPL inhibitor = inhibits the human prolyl oligopeptidase-like enzyme | Q4J6C6 | AID 2751 | recombinant PREPL, fluorescence polarization activity-based probe | inhibition, % at 5.96 µM | 320,000 compounds, 0.68% hits; in the data active means inhibition above about 43%;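 further: 0% = enzyme with DMSO and 100% = wells lacking enzyme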
Target sequence (Q4J6C6 whole entry, looked up): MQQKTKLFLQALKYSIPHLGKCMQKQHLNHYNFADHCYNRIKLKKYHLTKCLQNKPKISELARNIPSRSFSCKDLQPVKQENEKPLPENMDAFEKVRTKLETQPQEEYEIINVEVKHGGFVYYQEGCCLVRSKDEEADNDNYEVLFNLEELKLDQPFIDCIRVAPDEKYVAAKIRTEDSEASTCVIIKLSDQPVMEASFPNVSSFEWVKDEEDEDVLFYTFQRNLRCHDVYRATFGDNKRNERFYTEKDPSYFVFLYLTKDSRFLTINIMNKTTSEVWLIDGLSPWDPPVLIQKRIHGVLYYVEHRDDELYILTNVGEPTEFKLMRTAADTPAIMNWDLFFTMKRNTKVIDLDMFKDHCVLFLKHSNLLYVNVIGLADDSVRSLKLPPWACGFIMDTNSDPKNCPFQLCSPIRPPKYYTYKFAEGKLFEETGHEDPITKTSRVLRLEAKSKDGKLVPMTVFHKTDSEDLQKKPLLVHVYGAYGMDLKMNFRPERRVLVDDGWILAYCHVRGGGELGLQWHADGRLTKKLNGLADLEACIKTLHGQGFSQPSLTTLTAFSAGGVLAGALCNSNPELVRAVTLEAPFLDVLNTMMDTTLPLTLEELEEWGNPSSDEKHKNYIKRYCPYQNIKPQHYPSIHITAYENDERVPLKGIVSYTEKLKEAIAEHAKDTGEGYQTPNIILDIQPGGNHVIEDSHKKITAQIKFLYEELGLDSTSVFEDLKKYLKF
UCH37 DUB inh = blocks the human deubiquitinase UCH37. purified proteasome/UCH37, Ub-AMC cleavage fluorescence. inhibition, % (no concentration beside the values). 330,000 compounds, 0.33% hits. AID 588478;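 active means mean inhibition over replicate wells above about 20%, limit read from the data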;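 further: 0% = compound-free wells with enzyme and 100% = wells lacking proteasome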
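System: Proteasome-associated human UCH37 deubiquitinase; Input: 0.15 nM proteasome in added enzyme buffer; Also added: Ub-AMC substrate from 1 µM stock; Incubation: 30 min compound-proteasome preincubation then 25 min substrate reaction, room temperature; Detection: fluorescence, ex 355 nm, em 460 nm; Read-out: % inhibition of Ub-AMC cleavage fluorescence; Benchmarks: no-proteasome and no-compound wells.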
Starred values were filed as active, the others as inactive; · = no result given; ! = not active in a repeat.

SMILES	UBC13 polyUb	Fh CTSL1 inh	PP5 primary	PP1 inh	PREPL inhibitor	UCH37 DUB inh
CN(C)C1C(=O)C(C(N)=O)=C(O)C2(O)C(=O)C3=C(O)c4c(O)cccc4C(C)(O)C3CC12 (configuration not stated)	·	-4	0	6	-1	0
COC(=O)c1cc(C(O)(C(=O)OC)C(F)(F)F)c(N=CN(C)C)s1 (configuration not stated)	·	·	·	·	·	8
CN(C)C(=O)CSc1nnc([C@@H](N)Cc2ccccc2)o1	-2	33*	0	0	-14	2
COc1cc(OC)c(C=O)c(OC(=O)N(C)C)c1	4	28*	-1	2	2	-1
COc1ccc(N=Nc2c(O)[nH]c(=S)[nH]c2=O)cc1	-316	11	1	8	-12	21*
C[C@H]1CC=C[C@H]2[C@H](O)[C@H](C)[C@@](C)(O)[C@H]3[C@H](Cc4ccccc4)NC(=O)[C@]32[C@H](O)C=C[C@](C)(O)C1	·	·	·	·	·	0
CC(CC(c1ccccc1)c1c(O)c2ccccc2oc1=O)=NNC(N)=S (configuration not stated)	·	·	·	·	·	1
Cc1ccccc1N1C(=O)NC(=O)/C(=C\c2cc(Br)c(N3CCOCC3)o2)C1=O	-280	7	3	1	4	23*
Cc1cccc(N2C(=O)/C(=C/c3ccc(N4CCN(C)CC4)o3)C(=O)NC2=S)c1C	-141	-1	2	5	-11	22*
O=C1NC(=O)N(c2ccc(F)cc2)C(=O)/C1=C/c1ccsc1	-4	35*	-6	3	0	4
CC(Cc1ccccc1)NC(=O)c1ccc(N)cc1 (configuration not stated)	-3	1	0	-3	-3	6
O=C1OCCN1N=Cc1ccc([N+](=O)[O-])o1	·	·	·	·	·	4
CN(C)[C@@H]1C(=O)C(C(N)=O)=C(O)[C@@]2(O)C(=O)C3=C(O)c4c(O)cccc4[C@@](C)(O)[C@H]3C[C@@H]12	14	-2	-2	29*	17	·
Cc1ccc(CNC(=O)COC(=O)c2nc(-c3ccccc3)oc2C)cc1	2	·	-1	-3	-12	2
Cc1ccccc1C(=O)NN=Cc1ccc(Sc2ccccn2)o1	·	·	·	·	·	1
COc1cc(O)cc2c1C(=O)OC(C)CCCC(=O)CCCC=C2 (configuration not stated)	·	·	·	·	·	5
CC(=O)OC1(c2ccccc2)CC(C(C)(C)C)CN(C(C)(C)C)C1 (configuration not stated)	3	35*	0	-4	-2	1
COc1cc(CC2C(=O)N(C)C(=O)N(C)C2=O)ccc1OCc1ccccc1	-26	-2	4	5	9	24*
CC(C)C12CN3CCN(CC(C3)C1=NO)C2	·	·	·	·	·	5
CN1C(=O)NC(=O)/C(=C/c2ccc([N+](=O)[O-])o2)C1=O	-33	-3	3	0	-1	22*
COC(=O)[C@@H]1C[C@H]1[C@@H](NP(=O)(c1ccccc1)c1ccccc1)c1ccccc1	3	5	0	1	11	1
CN1C(=O)C(Cc2ccc(OCc3ccccc3)cc2)C(=O)N(C)C1=O	-25	1	1	2	2	11
CC[C@@H]1C=CC=CC[C@H](C)[C@@H](O)[C@@H](C)C(=O)[C@H](C)[C@@H](O)[C@H](C)C(=O)[C@H](C)[C@@H](O)[C@H](C)C=CC(=O)O[C@H]2[C@@H](C)[C@@H](CC1)O[C@@]1(CC[C@@H](C)[C@@H](C[C@H](C)O)O1)[C@@H]2C	59*	7	5	2	7	·
CN(C)c1ccc(C=C2C(=O)NC(=O)NC2=O)cc1[N+](=O)[O-]	-28	5	0	-4	10	8
CC(C)c1ccc(N2C(=O)NC(=O)/C(=C/C=C/c3ccco3)C2=O)cc1	·	-4	4	17*	-9	3
SMILES	UBC13 polyUb	Fh CTSL1 inh	PP5 primary	PP1 inh	PREPL inhibitor	UCH37 DUB inh
CN(C)C(=O)ON=C(N)COc1ccc(C(C)(C)C)cc1	·	·	·	·	·	1
CC(=O)C1C2c3ccccc3OC1(C)N=c1sc(=Cc3cn(C)nc3C)c(=O)n12 (configuration not stated)	·	·	·	·	·	3
Cc1[nH]c2ccccc2c1CCN	2	-1	0	4	18	-2
Cc1ccccc1N1C(=O)NC(=O)/C(=C/c2ccc(N3CCOCC3)o2)C1=O	-363	11	1	11	6	21*
CCCCn1c(NC(=O)c2ccc(Br)o2)c(C(=O)OCC)c2nc3ccccc3nc21	-36	2	13*	4	43	·
Cc1cccc(N=Cc2c(O)n(-c3ccccc3C)c(=O)[nH]c2=O)c1	-6	-2	0	-2	-2	8
C[C@]12CCC(=O)C=C1CC[C@@H]1[C@@H]2CC[C@@]2(C)[C@H]1CC[C@]2(C)O	·	·	·	·	·	1
O=c1c2ccccc2nc(CSc2ncnc3nc[nH]c23)n1-c1ccccc1Cl	-5	21*	-1	0	13	2
CCC(=NCc1ccc2c(c1)OCO2)c1c(O)n(C2CCCCC2)c(=O)[nH]c1=O	6	2	4	10	45*	5
Fc1ccc(C(OCCN2CCN(CCCc3ccccc3)CC2)c2ccc(F)cc2)cc1	49*	1	0	13	-27	4
COc1cc2c(cc1O)[C@@H]1Cc3ccc(OC)c(O)c3CN1CC2	-30	65*	6	-1	10	2
Cc1ccccc1-n1c(O)c(/C=N/c2nccs2)c(=O)[nH]c1=O	4	17*!	2	-2	7	3
ON=C1CCC2CN(C3CCCCC3)CC2C1 (configuration not stated)	·	·	·	·	·	-1
CC1=C2CCC3C(CCC4=CC(=O)CCC43C)C2CC1 (configuration not stated)	·	·	·	·	·	20*
CC1Oc2ccccc2N(CC(=O)N2CCCC2)C1=O (configuration not stated)	0	10	7	-6	8	1
CN[C@H]1C[C@H]2O[C@@](C)([C@H]1OC)n1c3ccccc3c3c4c(c5c6ccccc6n2c5c31)C(=O)NC4	26	0	4	2	76*	·
COC(=O)C1=C(c2ccccc2OCc2ccccc2)C[C@@H]2CC[C@H]1N2C(=O)NC1CCN(Cc2ccccc2)CC1	26	·	3	3	41	7
c1ccc(CCCN2CCN(CCOC(c3ccccc3)c3ccccc3)CC2)cc1	36	3	1	6	2	2
Cn1c(=O)c2c(nc(N/N=C/c3c(O)n(-c4ccccc4)c(=S)[nH]c3=O)n2C)n(C)c1=O	-26	4	-3	-3	16	21*
CCOc1cc(C=C2C(=O)NC(=O)NC2=O)cc([N+](=O)[O-])c1O	-38	-1	4	0	-12	26*
Cc1c2ccncc2c(C)c2c1[nH]c1ccccc12	39	7	-1	31*	28	-6
CCCC12CN3CCN(CC(C3)C1=NNC(=O)c1ccncc1)C2	·	·	·	·	·	1
CC(Cl)(Cl)C(=NP(=S)(N1CCOCC1)N1CCOCC1)N1CCOCC1	·	·	·	·	·	1
